Data taken from ChEMBL document CHEMBL2331333, “Synthesis, biological evaluation of new oxazolidino-sulfonamides as potential antimicrobial agents” (2013).
In brackets after ≈: the same amount, converted by molar mass. Activity calls are given as the source filed them. The calls are words filed in the database; no cut-off is given here.

Columns and labels:
Pseudomonas aeruginosa [1] = assay: Antibacterial activity against Pseudomonas aeruginosa MTCC 2453 after 24 hrs by agar dilution method; assay type: functional; details: MTCC 2453, 24 h
[2] = test system: Mycobacterium tuberculosis; assay: Antibacterial activity against Mycobacterium tuberculosis H37Rv at 32 ug/ml […] by agar dilution method; assay type: functional, organism-based
Escherichia coli = assay: Antibacterial activity against Escherichia coli MTCC 739 at 80 ug/ml after 24 hrs by agar dilution method; assay type: functional, organism-based
Staphylococcus [3] = assay: Antibacterial activity against Staphylococcus MLS-16 MTCC 2940 at 80 ug/ml after 24 hrs by agar dilution method; assay type: functional, organism-based
Candida albicans [4] = assay: Antifungal activity against Candida albicans MTCC 3017 at 80 ug/ml after 48 hrs by agar dilution method; assay type: functional, organism-based
How it was run: (§1)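 Same disk/dilution format as the antibacterial assay, on potato dextrose agar (39 g/L). Compounds were from DMSO stock, loaded at 1 to 80 per disk, in triplicate. Plates were incubated at 28 ± 2 °C for 48 h. MIC was the lowest amount that arrested growth. Equivalent DMSO served as solvent control.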

Bacillus subtilis [5] = assay: Antibacterial activity against Bacillus subtilis MTCC 121 after 24 hrs by agar dilution method; assay type: functional; details: MTCC 121, 24 h
Staphylococcus aureus [6] = assay: Antibacterial activity against Staphylococcus aureus MTCC 96 at 80 ug/ml after 24 hrs by agar dilution method; assay type: functional, organism-based
Micrococcus luteus [7] = assay: Antibacterial activity against Micrococcus luteus MTCC 2470 at 80 ug/ml after 24 hrs by agar dilution method; assay type: functional, organism-based
Raoultella planticola = assay: Antibacterial activity against Klebsiella planticola MTCC 530 at 80 ug/ml after 24 hrs by agar dilution method; assay type: functional, organism-based
Candida albicans [8] = assay: Antifungal activity against Candida albicans MTCC 3017 at 20 ug/ml after 24 hrs by disk diffusion method; assay type: functional; details: MTCC 3017, 24 h, read-out: IZ
Micrococcus luteus [9] = assay: Antibacterial activity against Micrococcus luteus MTCC 2470 after 24 hrs by agar dilution method; assay type: functional; details: MTCC 2470, 24 h
Staphylococcus [10] = assay: Antibacterial activity against Staphylococcus MLS-16 MTCC 2940 at 20 ug/ml after 24 hrs by disk diffusion method; assay type: functional; details: MLS-16 MTCC 2940, 24 h, read-out: IZ
Bacillus subtilis [11] = assay: Antibacterial activity against Bacillus subtilis MTCC 121 at 20 ug/ml after 24 hrs by disk diffusion method; assay type: functional; details: MTCC 121, 24 h, read-out: IZ
Micrococcus luteus [12] = assay: Antibacterial activity against Micrococcus luteus MTCC 2470 at 20 ug/ml after 24 hrs by disk diffusion method; assay type: functional; details: MTCC 2470, 24 h, read-out: IZ
Pseudomonas aeruginosa [13] = assay: Antibacterial activity against Pseudomonas aeruginosa MTCC 2453 at 20 ug/ml after 24 hrs by disk diffusion method; assay type: functional; details: MTCC 2453, 24 h, read-out: IZ
Staphylococcus [14] = assay: Antibacterial activity against Staphylococcus MLS-16 MTCC 2940 after 24 hrs by agar dilution method; assay type: functional; details: MLS-16 MTCC 2940, 24 h
Staphylococcus aureus [15] = assay: Antibacterial activity against Staphylococcus aureus MTCC 96 at 20 ug/ml after 24 hrs by disk diffusion method; assay type: functional; details: MTCC 96, 24 h, read-out: IZ
Staphylococcus aureus [16] = assay: Antibacterial activity against Staphylococcus aureus MTCC 96 after 24 hrs by agar dilution method; assay type: functional; details: MTCC 96, 24 h
Candida albicans [17] = assay: Antifungal activity against Candida albicans MTCC 3017 after 48 hrs by agar dilution method; assay type: functional; details: MTCC 3017, 48 h; how it was run: as §1
[18] = test system: Mycobacterium tuberculosis; assay: Antibacterial activity against Mycobacterium tuberculosis H37Rv after 2 to 3 weeks by broth microdilution method; assay type: functional
How it was run: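 M. tuberculosis H37Rv, first screened at a single concentration of 32 in triplicate in a microtiter plate (microplate dilution assay). Compounds active in this screen were then taken to MIC determination by broth microdilution. Compounds were dissolved in DMSO.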

Pseudomonas aeruginosa [19] = assay: Antibacterial activity against Pseudomonas aeruginosa MTCC 2453 at 80 ug/ml after 24 hrs by agar dilution method; assay type: functional, organism-based
Bacillus subtilis [20] = assay: Antibacterial activity against Bacillus subtilis MTCC 121 at 80 ug/ml after 24 hrs by agar dilution method; assay type: functional, organism-based

O=C1O[C@@H](CNS(=O)(=O)c2cccc(Cl)c2)CN1c1ccc(N2CCSCC2)c(F)c1
MIC (Pseudomonas aeruginosa [1]): 10 µg/mL (≈ 20.6 µM) | Activity [2]: inactive | Activity (Escherichia coli): inactive | Activity (Staphylococcus [3]): inactive | Activity (Candida albicans [4]): inactive | MIC (Bacillus subtilis [5]): 20 µg/mL (≈ 41.2 µM) | Activity (Staphylococcus aureus [6]): inactive | Activity (Micrococcus luteus [7]): inactive | Activity (Raoultella planticola): inactive

O=C1O[C@@H](CNS(=O)(=O)c2ccc(F)cc2)CN1c1ccc(N2CCSCC2)c(F)c1
zone of inhibition at 20 µg/mL (Candida albicans [8]): 16 mm | MIC (Pseudomonas aeruginosa [1]): 10 µg/mL (≈ 21.3 µM) | MIC (Micrococcus luteus [9]): 10 µg/mL (≈ 21.3 µM) | zone of inhibition at 20 µg/mL (Staphylococcus [10]): 17 mm | zone of inhibition at 20 µg/mL (Bacillus subtilis [11]): 23 mm | Activity [2]: inactive | Activity (Escherichia coli): inactive | zone of inhibition at 20 µg/mL (Micrococcus luteus [12]): 14 mm | zone of inhibition at 20 µg/mL (Pseudomonas aeruginosa [13]): 17 mm | MIC (Staphylococcus [14]): 10 µg/mL (≈ 21.3 µM) | zone of inhibition at 20 µg/mL (Staphylococcus aureus [15]): 18 mm | MIC (Bacillus subtilis [5]): 8 µg/mL (≈ 17 µM) | MIC (Staphylococcus aureus [16]): 10 µg/mL (≈ 21.3 µM) | MIC (Candida albicans [17]): 10 µg/mL (≈ 21.3 µM) | Activity (Raoultella planticola): inactive

O=C1O[C@@H](CNS(=O)(=O)c2ccc(F)cc2)CN1c1ccc(N2CCOCC2)c(F)c1
MIC (Pseudomonas aeruginosa [1]): 10 µg/mL (≈ 22.1 µM) | MIC [18]: 1 µg/mL (≈ 2.21 µM) | MIC (Staphylococcus [14]): 10 µg/mL (≈ 22.1 µM) | MIC (Bacillus subtilis [5]): 10 µg/mL (≈ 22.1 µM) | Activity (Micrococcus luteus [7]): inactive | MIC (Candida albicans [17]): 10 µg/mL (≈ 22.1 µM)

O=C1O[C@@H](CNS(=O)(=O)c2ccc(F)cc2Cl)CN1c1ccc(N2CCOCC2)c(F)c1
Activity [2]: inactive | Activity (Escherichia coli): inactive | MIC (Staphylococcus [14]): 20 µg/mL (≈ 41 µM) | Activity (Candida albicans [4]): inactive | MIC (Bacillus subtilis [5]): 8 µg/mL (≈ 16.4 µM) | Activity (Pseudomonas aeruginosa [19]): inactive | MIC (Staphylococcus aureus [16]): 20 µg/mL (≈ 41 µM) | Activity (Micrococcus luteus [7]): inactive | Activity (Raoultella planticola): inactive

O=C1O[C@@H](CNS(=O)(=O)c2cc(S(=O)(=O)c3ccccc3)cs2)CN1c1ccc(N2CCOCC2)c(F)c1
Activity [2]: inactive | Activity (Escherichia coli): inactive | Activity (Bacillus subtilis [20]): inactive | Activity (Staphylococcus [3]): inactive | Activity (Candida albicans [4]): inactive | Activity (Pseudomonas aeruginosa [19]): inactive | Activity (Staphylococcus aureus [6]): inactive | Activity (Micrococcus luteus [7]): inactive | Activity (Raoultella planticola): inactive

O=C1O[C@@H](CNS(=O)(=O)c2ccc(Oc3ccccc3)cc2)CN1c1ccc(N2CCSCC2)c(F)c1
MIC (Pseudomonas aeruginosa [1]): 20 µg/mL (≈ 36.8 µM) | Activity [2]: inactive | Activity (Escherichia coli): inactive | Activity (Bacillus subtilis [20]): inactive | MIC (Staphylococcus [14]): 8 µg/mL (≈ 14.7 µM) | MIC (Staphylococcus aureus [16]): 8 µg/mL (≈ 14.7 µM) | Activity (Micrococcus luteus [7]): inactive | MIC (Candida albicans [17]): 20 µg/mL (≈ 36.8 µM) | Activity (Raoultella planticola): inactive
